# Results of several laboratories.
# Lines come from different studies, so protocols differ.
# Target: Rho-associated protein kinase 2 (ROCK2, Homo sapiens, UniProt O75116)
Compound,observed,method,concentration,remaining binding
N[C@@H]1CCN(c2nccc(-c3cnn4ncccc34)n2)C1,binding,,1 µM,100%
Nc1ncc2c(n1)-c1c([nH]c3ccc(C#CC4CC4)cc13)CCCC2,binding,competition with immobilised ligand,1 µM,75%
O=C(Nc1c[nH]nc1C(=O)NC1CCNCC1)c1cc(F)cc(F)c1,binding,competition with immobilised ligand,1 µM,88%
CCN1CCN(Cc2ccc(C(=O)Nc3ccc(C)c(Oc4ccc5c(c4)CC(=O)N5)c3)cc2C(F)(F)F)CC1,binding,competition with immobilised ligand,1 µM,74%
CC(C)(C)c1ccc(-c2nc(CBr)nn2-c2cccc(O)c2)cc1,cell-free assay,competition with immobilised ligand,10 µM,58%
O=C(NCCCN1CCOCC1)c1ccc(Nc2nccc(-c3cc4ccccc4s3)n2)cc1,binding,competition with immobilised ligand,1 µM,46%
C[C@H](c1cccc(C#N)c1)n1cc(Cl)cc(C(N)=O)c1=N,cell-free assay,competition with immobilised ligand,1 µM,94%
C[C@@H](c1ccc(-n2cnc3c(N)ncnc32)cc1)N1CCc2nn(C)c(Cc3ccccc3)c2C1=O,binding,competition with immobilised ligand,0.1 µM,77%
CN(c1nccc(-c2cnn3ncccc23)n1)C1CC1,binding,,1 µM,100%
O=C(c1ccc(Nc2ncc(Cl)c(-c3cc4ccccc4s3)n2)cc1)N1CCC(N2CCCC2)CC1,binding,competition with immobilised ligand,1 µM,7.2%
c1cnn2ncc(-c3ccnc(N4CCC45COC5)n3)c2c1,binding,,1 µM,70%
O=C(NCCCC1CCCCC1)c1ccc(CNC(=O)c2cnn(-c3ccccc3)c2C(F)(F)F)cc1,cell-free assay,competition with immobilised ligand,0.1 µM,100%
CC1CCCN1c1nccc(-c2cnn3ncccc23)n1 (stereo not drawn),binding,,1 µM,100%
COc1ncc2cc3ccccc3nc2c1C#N,cell-free assay,competition with immobilised ligand,5 µM,98%
CNC(=O)Nc1ccc2c(c1)CC[C@@]21OC(=O)N(CC(=O)N(Cc2ccc(F)cc2)[C@@H](C)C(F)(F)F)C1=O,cell-free assay,competition with immobilised ligand,1 µM,96%
CN(CCCC(F)(F)F)c1nccc(-c2cnn3ncccc23)n1,binding,,1 µM,100%
CC(=O)N1CCC(c2ccc(C(=O)NC(=N)N)cc2C(F)(F)F)CC1,cell-free assay,competition with immobilised ligand,1 µM,100%
C[C@@H]1CN(c2ccc3ncc(-c4ccc5[nH]nc(C6CC6)c5c4)n3n2)C[C@H](C)O1,binding,competition with immobilised ligand,0.5 µM,21%
Cn1cc(Cl)c2c(Oc3c(F)cc(Nc4cc(Cl)nc(N)n4)cc3F)ccnc21,cell-free assay,competition with immobilised ligand,0.1 µM,83%
CN(C)c1nccc(-c2cnn3ncccc23)n1,binding,,1 µM,84%
O=C(N[C@H]1CCCCC/C=C\C2C[C@@]2(C(=O)O)NC(=O)[C@@H]2C[C@@H](Oc3ccncc3)CN2C1=O)OC1CCCC1 (stereo partly drawn),binding,competition with immobilised ligand,1 µM,100%
COc1cnc(Nc2cccc(S(N)(=O)=O)c2)nc1N1CCN(c2ccccc2)CC1,binding,competition with immobilised ligand,1 µM,90%
Cc1cnc(Nc2ccc(C(=O)N3CCC(N4CCCC4)CC3)cc2)nc1-c1cc2ccccc2s1,binding,competition with immobilised ligand,1 µM,11%
Cc1nc(N2CC[C@@H](O)C2)ncc1-c1cc(C(F)(F)F)cc2[nH]ncc12,binding,competition with immobilised ligand,1 µM,77%
